Experimental data as given in ChEMBL document CHEMBL5346932, “Structure-activity relationships of actively FhuE transported rifabutin derivatives with potent activity against Acinetobacter baumannii” (Eur J Med Chem, 2023).
Values after ≈ are worked out from the molar mass of the structure shown. Active and inactive are the calls of the source. No cut-off for these calls is given here.

What was measured:
Staphylococcus aureus [1] = test: Antibacterial activity against Staphylococcus aureus USA300 UAMS-1625 assessed as fold increase in MIC incubated for 20 hrs by CLSI based microbroth dilution method relative to rifabutin; assay type: functional
In short: (§1)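 CLSI broth microdilution in CAMHB against S. aureus USA300 UAMS-1625. Compounds in 2-fold dilution series; inoculum 5×10^5 CFU/mL. Incubated without shaking at 35 °C for 20 h. MIC read visually as the lowest concentration preventing visible growth. Fold changes are relative to the rifabutin MIC.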

Acinetobacter baumannii [2] = test: Antibacterial activity against Acinetobacter baumannii HUMC1 cultured in RPMI 1640 medium supplemented with 10% FCS assessed as bacterial growth inhibition incubated for 20 hrs by CLSI based microbroth dilution method; assay type: functional; conditions: Acinetobacter baumannii
In short: (§2)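 CLSI broth microdilution in RPMI 1640 + 10% FCS in place of CAMHB. Compounds in 2-fold dilution series; inoculum 5×10^5 CFU/mL. Plates held static at 35 °C for 20 h. MIC read visually as the lowest concentration with no visible growth. […] is the reciprocal of this MIC.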

Staphylococcus aureus [3] = test: Antibacterial activity against Staphylococcus aureus USA300 UAMS-1625 assessed as fold reduction in MIC incubated for 20 hrs by CLSI based microbroth dilution method relative to rifabutin; assay type: functional; in short: as §1
Acinetobacter baumannii [4] = test: Antibacterial activity against Acinetobacter baumannii HUMC1 harboring RpoB H535Q mutant assessed as fold reduction in MIC incubated for 20 hrs by CLSI based microbroth dilution method relative to rifabutin; assay type: functional
Acinetobacter baumannii [5] = test: Antibacterial activity against Acinetobacter baumannii HUMC1 harboring RpoB H535Q mutant assessed as bacterial growth inhibition incubated for 20 hrs by CLSI based microbroth dilution method; assay type: functional
In short: (§3)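 Microbroth dilution per CLSI in RPMI 1640 + 10% FCS (in place of CAMHB). Compounds as 2-fold serial dilutions; inoculum 5×10^5 CFU/mL of previously described HUMC1-derived mutant strains. Incubated static at 35 °C for 20 h. MIC read visually as lowest concentration preventing visible growth.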

[6] = Inhibition of transcription in Acinetobacter baumannii HUMC1 using pVT784 as reporter plasmid preincubated for 30 mins followed by reporter plasmid addition and measured after 60 mins by Nano-Glo luciferase assay; assay type: functional
In short: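 Cell-free transcription/translation used A. baumannii HUMC1 extract at 1.2 mg/mL, with extract from 2xYT+P culture after a run-off step and dialysis at pH 8.2. Compound was preincubated with extract for 30 min on ice. Reporter plasmid (0.5 nM) was then added and luminescence read after 60 min at 25 °C. Compounds were tested at 8 to 0.002 mg/L in triplicate. IC50 was fit from no-compound-normalized signal.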

Acinetobacter baumannii [7] = test: Antibacterial activity against Acinetobacter baumannii HUMC1 harboring RpoB H535C mutant assessed as bacterial growth inhibition incubated for 20 hrs by CLSI based microbroth dilution method; assay type: functional; in short: as §3
[8] = Drug accumulation in Acinetobacter baumannii HUMC1 cultured in iron-limited RPMI medium supplemented with 10% FCS measured per 5 ml of culture medium at 0.05 uM incubated for 10 mins by LC-MS/MS analysis; assay type: ADME
In short: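 5 mL of suspension was dosed from DMSO stocks (0.002–5 mM) and shaken at 150 rpm for 10 min at 37 °C. Cells were pelleted, washed, and lysed (sucrose/EDTA). LC-MS/MS MRM quantitation used caffeine-normalized standard curves in spiked lysate. Reported as amount per 5 mL; n≥2 independent replicates.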

Acinetobacter baumannii [9] = test: Antibacterial activity against Acinetobacter baumannii HUMC1 cultured in iron-limited RPMI medium supplemented with 10% FCS assessed as inverse MIC incubated for 20 hrs by CLSI based microbroth dilution method; assay type: functional; in short: as §2
Acinetobacter baumannii [10] = test: Antibacterial activity against Acinetobacter baumannii HUMC1 harboring FhuE deletion mutant assessed as bacterial growth inhibition incubated for 20 hrs by CLSI based microbroth dilution method; assay type: functional; in short: as §3
Acinetobacter baumannii [11] = test: Antibacterial activity against Acinetobacter baumannii HUMC1 harboring RpoB H535C mutant assessed as fold reduction in MIC incubated for 20 hrs by CLSI based microbroth dilution method relative to rifabutin; assay type: functional
Staphylococcus aureus [12] = test: Antibacterial activity against Staphylococcus aureus USA300 UAMS-1625 assessed as bacterial growth inhibition incubated for 20 hrs by CLSI based microbroth dilution method; assay type: functional; in short: as §1

| SMILES | MIC (Acinetobacter baumannii [2]; HUMC1, 20 h, read-out: MIC) | fold change (FC) (Staphylococcus aureus [3]) | IC50 [6] | 1/MIC (Acinetobacter baumannii [9]) | MIC (Acinetobacter baumannii [10]) | further results |
| --- | --- | --- | --- | --- | --- | --- |
| CO[C@H]1/C=C/O[C@@]2(C)Oc3c(C)c(O)c4c(c3C2=O)C2=NC3(CCN(C5CC5)CC3)NC2=C(NC(=O)/C(C)=C\C=C\[C@H](C)[C@H](O)[C@@H](C)[C@@H](O)[C@@H](C)[C@H](OC(C)=O)[C@@H]1C)C4=O (stereo in doubt; form 1) | ≤ 0.002 µg/mL | 2 | 0.12 mg/L (≈ 0.144 µM) | 1000 L/mg | 0.5 µg/mL (≈ 0.602 µM) | fold change (FC) (Acinetobacter baumannii [4]): 2; MIC (Acinetobacter baumannii [5]): 0.004 µg/mL (≈ 0.00481 µM); MIC (Acinetobacter baumannii [7]): 0.004 µg/mL (≈ 0.00481 µM); Drug uptake [8]: 24.66 pmol; fold change (FC) (Acinetobacter baumannii [11]): 2 |
| CO[C@H]1/C=C/O[C@@]2(C)Oc3c(C)c(O)c4c(c3C2=O)C2=NC3(CCN(C(C)(C)C)CC3)NC2=C(NC(=O)/C(C)=C\C=C\[C@H](C)[C@H](O)[C@@H](C)[C@@H](O)[C@@H](C)[C@H](OC(C)=O)[C@@H]1C)C4=O | 0.002 µg/mL (≈ 0.00236 µM) | – | 0.06 mg/L (≈ 0.0708 µM) | 500 L/mg | 0.5 µg/mL (≈ 0.59 µM) | Activity (Staphylococcus aureus [12]): Active; Drug uptake [8]: 32.73 pmol |
| CO[C@H]1/C=C/O[C@@]2(C)Oc3c(C)c(O)c4c(O)c(c(/C=N/N5CCN(C)CC5)c(O)c4c3C2=O)NC(=O)/C(C)=C\C=C\[C@H](C)[C@H](O)[C@@H](C)[C@@H](O)[C@@H](C)[C@H](OC(C)=O)[C@@H]1C [RIFAMPIN] | – | – | 0.07 mg/L (≈ 0.0851 µM) | 0.25 L/mg | – | Drug uptake ([8]; BLD = below limit of detection): Bld; MIC (Acinetobacter baumannii [2]; HUMC1, read-out: MIC): 4 µg/mL (≈ 4.86 µM) |
| CO[C@H]1/C=C/O[C@@]2(C)Oc3c(C)c(O)c4c(c3C2=O)C2=NC3(CCN(CCC(C)C)CC3)NC2=C(NC(=O)/C(C)=C\C=C\[C@H](C)[C@H](O)[C@@H](C)[C@@H](O)[C@@H](C)[C@H](OC(C)=O)[C@@H]1C)C4=O | 0.016 µg/mL (≈ 0.0186 µM) | – | – | – | 0.5 µg/mL (≈ 0.581 µM) | Activity (Staphylococcus aureus [12]): Active |
| CO[C@H]1/C=C/O[C@@]2(C)Oc3c(C)c(O)c4c(c3C2=O)C2=NC3(CCN(C(C)C)CC3)NC2=C(NC(=O)/C(C)=C\C=C\[C@H](C)[C@H](O)[C@@H](C)[C@@H](O)[C@@H](C)[C@H](OC(C)=O)[C@@H]1C)C4=O | 0.002 µg/mL (≈ 0.0024 µM) | 2 | – | – | 0.5 µg/mL (≈ 0.6 µM) | – |
| CO[C@H]1/C=C/O[C@@]2(C)Oc3c(C)c(O)c4c(c3C2=O)C2=NC3(CCNCC3)NC2=C(NC(=O)/C(C)=C\C=C\[C@H](C)[C@H](O)[C@@H](C)[C@@H](O)[C@@H](C)[C@H](OC(C)=O)[C@@H]1C)C4=O | 0.25 µg/mL (≈ 0.316 µM) | – | 0.05 mg/L (≈ 0.0632 µM) | 4 L/mg | 0.5 µg/mL (≈ 0.632 µM) | MIC (Acinetobacter baumannii [5]): 1 µg/mL (≈ 1.26 µM); MIC (Acinetobacter baumannii [7]): 1 µg/mL (≈ 1.26 µM); Drug uptake [8]: 0.47 pmol; fold change (FC) (Staphylococcus aureus [1]): 2 |
| CO[C@H]1/C=C/O[C@@]2(C)Oc3c(C)c(O)c4c(c3C2=O)C2=NC3(CCN(C5CCCCC5)CC3)NC2=C(NC(=O)/C(C)=C\C=C\[C@H](C)[C@H](O)[C@@H](C)[C@@H](O)[C@@H](C)[C@H](OC(C)=O)[C@@H]1C)C4=O | 0.016 µg/mL (≈ 0.0183 µM) | – | – | – | – | fold change (FC) (Staphylococcus aureus [1]): 2 |
| CO[C@H]1/C=C/O[C@@]2(C)Oc3c(C)c(O)c4c(c3C2=O)C2=NC3(CCN(CCC(C)(C)C)CC3)NC2=C(NC(=O)/C(C)=C\C=C\[C@H](C)[C@H](O)[C@@H](C)[C@@H](O)[C@@H](C)[C@H](OC(C)=O)[C@@H]1C)C4=O | 0.06 µg/mL (≈ 0.0686 µM) | 2 | 0.17 mg/L (≈ 0.194 µM) | 16.67 L/mg | 0.5 µg/mL (≈ 0.571 µM) | MIC (Acinetobacter baumannii [5]): 1 µg/mL (≈ 1.14 µM); MIC (Acinetobacter baumannii [7]): 1 µg/mL (≈ 1.14 µM); Drug uptake [8]: 9.55 pmol |

Further lines, with some results ahead:

| MIC (Acinetobacter baumannii [2]; HUMC1, 20 h, read-out: MIC) | SMILES | fold change (FC) (Staphylococcus aureus [3]) | IC50 [6] | 1/MIC (Acinetobacter baumannii [9]) | MIC (Acinetobacter baumannii [10]) | further results |
| --- | --- | --- | --- | --- | --- | --- |
| 0.125 µg/mL (≈ 0.144 µM) | CO[C@H]1/C=C/O[C@@]2(C)Oc3c(C)c(O)c4c(c3C2=O)C2=NC3(CCN(c5ccccc5)CC3)NC2=C(NC(=O)/C(C)=C\C=C\[C@H](C)[C@H](O)[C@@H](C)[C@@H](O)[C@@H](C)[C@H](OC(C)=O)[C@@H]1C)C4=O | – | – | – | – | fold change (FC) (Staphylococcus aureus [1]): 2 |
| 0.004 µg/mL (≈ 0.00488 µM) | CCN1CCC2(CC1)N=C1C(=C3NC(=O)/C(C)=C\C=C\[C@H](C)[C@H](O)[C@@H](C)[C@@H](O)[C@@H](C)[C@H](OC(C)=O)[C@H](C)[C@@H](OC)/C=C/O[C@@]4(C)Oc5c(C)c(O)c(c1c5C4=O)C3=O)N2 | 2 | – | – | – | – |
| ≤ 0.002 µg/mL | CO[C@H]1/C=C/O[C@@]2(C)Oc3c(C)c(O)c4c(c3C2=O)C2=NC3(CCN(C5CCCC5)CC3)NC2=C(NC(=O)/C(C)=C\C=C\[C@H](C)[C@H](O)[C@@H](C)[C@@H](O)[C@@H](C)[C@H](OC(C)=O)[C@@H]1C)C4=O (stereo in doubt; form 1) | 2 | – | – | – | – |
| 0.016 µg/mL (≈ 0.0183 µM) | CO[C@H]1/C=C/O[C@@]2(C)Oc3c(C)c(O)c4c(c3C2=O)C2=NC3(CCN(CC5CCCC5)CC3)NC2=C(NC(=O)/C(C)=C\C=C\[C@H](C)[C@H](O)[C@@H](C)[C@@H](O)[C@@H](C)[C@H](OC(C)=O)[C@@H]1C)C4=O | – | – | – | – | fold change (FC) (Staphylococcus aureus [1]): 2 |
| 0.008 µg/mL (≈ 0.00929 µM) | CCC(C)(C)N1CCC2(CC1)N=C1C(=C3NC(=O)/C(C)=C\C=C\[C@H](C)[C@H](O)[C@@H](C)[C@@H](O)[C@@H](C)[C@H](OC(C)=O)[C@H](C)[C@@H](OC)/C=C/O[C@@]4(C)Oc5c(C)c(O)c(c1c5C4=O)C3=O)N2 | 2 | – | – | – | – |
| 0.016 µg/mL (≈ 0.0199 µM) | CO[C@H]1/C=C/O[C@@]2(C)Oc3c(C)c(O)c4c(c3C2=O)C2=NC3(CCN(C)CC3)NC2=C(NC(=O)/C(C)=C\C=C\[C@H](C)[C@H](O)[C@@H](C)[C@@H](O)[C@@H](C)[C@H](OC(C)=O)[C@@H]1C)C4=O | 2 | – | – | – | – |
